Only some compounds are listed: those with a hit (about 3% of all), similar ones and a draw of the others.
UBC13 inh: blocks human UBC13 polyubiquitin chain formation; inhibition, % at 20 µM; P61088; AID 485273; TR-FRET; 330,000 compounds, 0.47% hits; in the data active = inhibition above about 45%, passing the limit was not always enough
Target sequence (P61088 whole entry, looked up): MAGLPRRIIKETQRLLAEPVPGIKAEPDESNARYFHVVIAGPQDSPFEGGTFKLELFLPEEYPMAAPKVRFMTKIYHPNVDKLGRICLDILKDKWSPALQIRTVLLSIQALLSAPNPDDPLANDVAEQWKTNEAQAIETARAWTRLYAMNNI
SENP7 block: inhibitors of human SENP7 protease | Q9BQF6 | recombinant SENP7, Z-RLRGG-aminoluciferin luminescence, 40 min | inhibition, % at 5 µM | 330,000 compounds, 1.5% hits;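 active = inhibition above about 50% at the single test dose, limit read from the data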;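 note: plate controls were DMSO with enzyme for no effect and no enzyme buffer wells for full effect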
Apaf1 inhib: inhibitors of human Apaf-1 apoptosome | 330,000 compounds, 0.71% hits | O14727 | inhibition, % at 20 µM | reconstituted apoptosome caspase-3 activity, DEVD-Rh110 fluorescence | AID 489030; active = inhibition of at least 40% at 20 µM;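 note: plate controls were DMSO wells for no effect and DEVD-CHO caspase inhibitor wells for full effect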
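Material: reconstituted apoptosome with Apaf-1, cytochrome c, caspase-9, procaspase-3, dATP / Buffer or medium: pH 7.5 Hepes buffer with CHAPS, BSA, DTT / Also added: cytochrome c with DEVD-Rh110 / Schedule: compound with Apaf-1, dATP, procaspase-3 30 min, then 50 min reaction, room temperature / Technique: rhodamine 110 fluorescence at Ex 480/Em 540 nm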
SENP8 block-1: SENP8 (human) protease inhibition | Q96LD8 | recombinant SENP8, Nedd8 substrate fluorescence | inhibition, % at 20 µM | 360,000 compounds, 0.64% hits; in the data active = inhibition mostly above about 40%, no sharp cut-off; inactive = mostly below about 27%
Target sequence (Q96LD8 whole entry, looked up): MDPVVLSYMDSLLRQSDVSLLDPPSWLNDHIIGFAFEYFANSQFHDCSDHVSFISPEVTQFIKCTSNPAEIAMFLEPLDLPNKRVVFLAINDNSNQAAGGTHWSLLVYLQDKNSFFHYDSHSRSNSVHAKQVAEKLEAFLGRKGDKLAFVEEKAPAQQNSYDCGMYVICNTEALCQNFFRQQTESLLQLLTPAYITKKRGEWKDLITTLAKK
SENP8 block-2: blocks the human protease SENP8 | purified SENP8, Z-RLRGG-aminoluciferin cleavage, luminescence | Q96LD8 | inhibition, % at 10 µM | 330,000 compounds, 1.2% hits | AID 2540; in the data active = inhibition above about 50%
SENP6 block: SENP6 protease inhibition. Q9GZR1. AID 2599. 330,000 compounds, 1.8% hits. inhibition, % at 10 µM. Recombinant SENP6 catalytic domain, aminoluciferin luminescence;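 active = inhibition above about 50% at the single tested dose, limit read from the data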;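 note: plate controls were DMSO wells with enzyme for no effect and DMSO wells lacking enzyme for full effect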
SENP8 confirm: human SENP8 inhibition, confirmed | shares compounds with SENP7 block | Recombinant SENP8, Z-RLRGG-aminoluciferin luminescence, 60 min | inhibition, % at 12.5 µM | 6,200 compounds, 40% hits | AID 488912;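 active = mean inhibition across replicates above about 50%, limit read from the data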
SENP6 confirm: confirmation of human SENP6 protease inhibitors. 6,200 compounds, 58% hits. recombinant SENP6, Z-RLRGG-aminoluciferin luminescence. inhibition, % at 12.5 µM. AID 488915. shares compounds with SENP7 block
SENP7 confirm: human SENP7 inhibition, confirmed; shares compounds with SENP7 block; recombinant SENP7, Z-RLRGG-aminoluciferin luminescence, 40 min; inhibition, % at 12.5 µM; 6,200 compounds, 69% hits; AID 488917
Casp3 select: caspase-3 inhibition (SENP selectivity assay) | AID 488918 | shares compounds with SENP7 block | 6,200 compounds, 60% hits | inhibition, % at 12.5 µM | purified caspase-3, Z-DEVD-aminoluciferin luminescence, 60 min;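 active = mean inhibition above about 50%, limit read from the data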;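 note: plate controls were enzyme with DMSO for no effect and wells without caspase-3 for full effect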
Target sequence (P42574 28-227 limits assumed): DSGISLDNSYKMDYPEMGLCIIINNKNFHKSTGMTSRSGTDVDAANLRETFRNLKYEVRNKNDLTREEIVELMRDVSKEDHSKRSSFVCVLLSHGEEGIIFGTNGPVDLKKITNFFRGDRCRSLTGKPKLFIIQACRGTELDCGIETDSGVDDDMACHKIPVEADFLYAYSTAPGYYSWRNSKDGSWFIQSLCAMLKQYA
Luc interf: luminescence interference (SENP counter-screen); shares compounds with SENP7 block; Pre-incubated SENP8/Z-RLRGG-aminoluciferin, luciferase luminescence interference; 6,200 compounds, 39% hits; AID 488919; inhibition, % at 12.5 µM;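 active = mean inhibition above about 50% when retested at one dose, limit read from the data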;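 note: plate controls were DMSO wells with completed reaction for no effect and substrate without enzyme for full effect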
An asterisk follows results filed as active.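 Rule for the calls, unless noted: active = mean inhibition above about 50% in the one-dose retest (limit read from the data); inactive = the rest.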

CC(/C=N/NC(=O)c1ccncc1)=C\c1ccccc1 was read as UBC13 inh -7, SENP7 block 5, Apaf1 inhib -19, SENP8 block-1 1, SENP8 block-2 -8 and SENP6 block -5.
COc1ccc(NC(=O)c2ccc(C)cc2)cc1 was read as UBC13 inh 3, SENP7 block 41, Apaf1 inhib -1, SENP8 block-1 30, SENP8 block-2 27, SENP6 block 63*, SENP8 confirm 35, SENP6 confirm 31, SENP7 confirm 71*, Casp3 select 68* and Luc interf 14.
CC1=NN(c2ccccc2)C(=O)C1N=Nc1ccc(C)cc1 (stereo not given) was read as UBC13 inh -7, SENP7 block 3, Apaf1 inhib -9, SENP8 block-2 -2 and SENP6 block 4.
For COc1ccc([C@H]2Cc3cc(O)cc(O)c3C(=O)O2)cc1O the results were UBC13 inh 5, SENP7 block 90*, Apaf1 inhib 13, SENP8 block-1 -121, SENP8 block-2 88*, SENP6 block 95*, SENP8 confirm 89*, SENP6 confirm 88*, SENP7 confirm 98*, Casp3 select 90* and Luc interf 91*.
O=C(Nc1scc(-c2ccccc2)c1C(=O)O)c1ccccc1Cl was read as UBC13 inh -6, SENP7 block -9, Apaf1 inhib 16, SENP8 block-1 -3, SENP8 block-2 2 and SENP6 block -7.
`N#C/C(=C(/O)c1ccc([N+](=O)[O-])s1)c1nc2ccccc2[nH]1` gave UBC13 inh -55, SENP7 block 52*, Apaf1 inhib -10, SENP8 block-1 32, SENP8 block-2 3, SENP6 block 20, SENP8 confirm 5, SENP6 confirm 8, SENP7 confirm 6, Casp3 select 16 and Luc interf 5.
`c1cncc(-c2nc(-c3cccs3)cs2)c1` gave UBC13 inh 7, SENP7 block -1, Apaf1 inhib -1, SENP8 block-1 -69, SENP8 block-2 -7 and SENP6 block -3.
For CCC(=O)Nc1cc2nn(-c3ccc(OC)cc3)nc2cc1C the results were UBC13 inh 8, SENP7 block 57*, Apaf1 inhib -24, SENP8 block-1 -299, SENP8 block-2 -15, SENP6 block -15, SENP8 confirm 11, SENP6 confirm 10, SENP7 confirm 15, Casp3 select 10 and Luc interf 3.
Screening CCOc1ccc(N=Cc2c(C)[nH]n(-c3nc4ccccc4[nH]3)c2=O)cc1 returned UBC13 inh -32, SENP7 block 85*, Apaf1 inhib 0, SENP8 block-1 16, SENP8 block-2 80*, SENP6 block 94*, SENP8 confirm 49, SENP6 confirm 35, SENP7 confirm 50*, Casp3 select 75* and Luc interf 69*.
`c1ccc(OCc2nc3ccccc3[nH]2)cc1` gave UBC13 inh -1, SENP7 block 54*, Apaf1 inhib 8, SENP8 block-1 9, SENP8 block-2 31, SENP6 block 61*, SENP8 confirm 50, SENP6 confirm 51*, SENP7 confirm 85*, Casp3 select 82* and Luc interf 68*.
Screening COc1cc(NC(=O)c2ccccc2)cc(OC)c1 returned UBC13 inh 2, SENP7 block 47, Apaf1 inhib 8, SENP8 block-1 5, SENP8 block-2 12, SENP6 block 54*, SENP8 confirm 18, SENP6 confirm 18, SENP7 confirm 68*, Casp3 select 65* and Luc interf 49.
Screening CC(=O)Oc1ccc2c(=O)c(Oc3ccccc3[N+](=O)[O-])coc2c1 returned UBC13 inh -4, SENP7 block 1, Apaf1 inhib 4, SENP8 block-1 23, SENP8 block-2 -2 and SENP6 block -6.
For c1cncc(-c2noc(-c3ccc4ccccc4c3)n2)c1 the results were UBC13 inh 8, SENP7 block 91*, Apaf1 inhib -4, SENP8 block-1 -172, SENP8 block-2 83*, SENP6 block 90*, SENP8 confirm 56*, SENP6 confirm 69*, SENP7 confirm 94*, Casp3 select 75* and Luc interf 19.
Screening C[C@H](CO)N1C[C@H](C)[C@@H](CN(C)Cc2ccncc2)OCc2cnnn2CCCC1=O returned SENP8 block-1 4.
`O=c1cc(-c2ccc(O)cc2)oc2cc(O)cc(O)c12` gave UBC13 inh 29, SENP7 block 29, Apaf1 inhib 7, SENP8 block-1 14, SENP8 block-2 54*, SENP6 block 70*, SENP8 confirm 52*, SENP6 confirm 51*, SENP7 confirm 75*, Casp3 select 40 and Luc interf 62*.
For C(=C\c1ccccn1)/c1ccncc1 the results were UBC13 inh 6, SENP7 block -1, Apaf1 inhib 4, SENP8 block-1 0, SENP8 block-2 -4 and SENP6 block 0.
For CC(C)(C)N(Cc1ccc2c(c1)OCO2)C(=O)/C=C\S(=O)c1ccccc1 (stereo not given) the results were SENP8 block-1 12.
NC(=O)c1ccsc1NC(=O)c1ccc(S(=O)(=O)N2CCCCC2)cc1 was read as UBC13 inh 18, SENP7 block 50, Apaf1 inhib 19, SENP8 block-1 -21, SENP8 block-2 58*, SENP6 block 67*, SENP8 confirm 57*, SENP6 confirm 72*, SENP7 confirm 92*, Casp3 select 56* and Luc interf 23.
`COc1ccc(-c2noc(CCC(=O)N3CCN(c4ccc(C(F)(F)F)cc4)CC3)n2)cc1` gave SENP7 block 6, Apaf1 inhib 17 and SENP8 block-1 12.
`COC(=O)[C@]12CCCCC=C1N(Cc1ccc3c(c1)OCO3)C(=O)[C@H](CC(=O)NCc1cccc3ccccc13)C2` gave SENP8 block-1 21.

Screening results from PubChem.
